ChEMBL document CHEMBL3763117, “Design, synthesis and biological evaluation of imidazo[2,1-b]thiazole and benzo[d]imidazo[2,1-b]thiazole derivatives as Mycobacterium tuberculosis pantothenate synthetase inhibitors” (Bioorg Med Chem, 2016)
pIC50: −log10 of the molar value. In brackets after ≈: the same amount, converted by molar mass. Activity calls are given as the source filed them. The calls are words filed in the database; no cut-off is given here.

Tests used:
Pantothenate synthetase = target: T1, Pantothenate synthetase (Mycobacterium tuberculosis, UniProt P9WIL5); assay: Inhibition of Mycobacterium tuberculosis pantothenate synthetase using pantoic acid as substrate and beta-alanine as reactant assessed as NAD+ formation by spectrophotmetry in presence of NADH
T1 sequence (P9WIL5 whole entry): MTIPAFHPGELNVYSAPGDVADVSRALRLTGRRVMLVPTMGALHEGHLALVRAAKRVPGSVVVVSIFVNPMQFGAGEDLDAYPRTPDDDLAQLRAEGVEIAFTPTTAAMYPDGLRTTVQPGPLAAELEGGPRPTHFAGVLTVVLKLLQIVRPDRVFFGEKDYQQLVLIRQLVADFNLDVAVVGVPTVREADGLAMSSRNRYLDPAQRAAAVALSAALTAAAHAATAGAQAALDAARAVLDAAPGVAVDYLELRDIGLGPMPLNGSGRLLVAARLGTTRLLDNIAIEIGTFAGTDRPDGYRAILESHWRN
Outline: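 Recombinant MTB PS (panC, Rv3602c) expressed in E. coli BL21(DE3). Coupled assay in 100 mM HEPES pH 7.8: 0.4 mM NADH, 5 mM pantoic acid, 5 mM β-alanine, 10 mM ATP, 10 mM MgCl2, 1 mM phosphoenolpyruvate, with myokinase, pyruvate kinase and lactate dehydrogenase. Compounds were tested from 25 µM downward. Reaction was started with PS; NADH depletion was read at 340 nm at 37 °C, background-corrected.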

[1] = system: Mycobacterium tuberculosis; assay: Antimycobacterial activity against Mycobacterium tuberculosis H37Rv ATCC 27294 after 7 days by microplate Alamar blue assay; format: functional; details: H37Rv ATCC 27294, 168 h
Outline: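 MABA against M. tuberculosis H37Rv. Inoculum came from LJ medium, resuspended in 7H9-S (7H9, 0.1% casitone, 0.5% glycerol, OADC), adjusted to McFarland No. 1 and diluted 1:20. Two-fold dilutions spanned 50 to 0.78 µg/mL, in duplicate. Plates ran 7 days at 37 °C, then alamar blue was added overnight. MIC was the lowest concentration preventing the blue-to-pink change.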

[2] = Cytotoxicity against mouse RAW264.7 cells assessed as inhibition of cell viability at 50 uM after 72 hrs by MTT assay; format: cell-based; details: read-out: INH
Outline: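 RAW 264.7 mouse macrophages were exposed to compound at 50 µM for 72 h. Viability was read as MTT conversion to formazan.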

Mycobacterium marinum [3] = assay: Antimycobacterial activity against Mycobacterium marinum ATCC BAA-535 infected in Zebra fish model assessed as reduction in bacterial load at 5 mg/kg, po administered for 7 days measured after 14 days by MPN assay; format: functional
Outline: (§1)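 Adult zebra fish infected with M. marinum ATCC BAA-535 (grown at 30 °C in Middlebrook 7H9 broth). Oral treatment began 7 days post infection and ran for 7 days. Fish were then sacrificed and homogenised in 7H9 broth. Homogenate was serially diluted to 10^-6, plated in 48-well plates and incubated at 30 °C. Bacterial count was by MPN.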

[4] = system: Mycobacterium tuberculosis; assay: Antimycobacterial activity against nutrient starved Mycobacterium tuberculosis H37Rv assessed as reduction in bacterial load at 10 ug/ml incubated for 7 days measured after 28 days by microplate reader analysis; format: functional
Outline: (§2)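 H37Rv grown in 7H9/OADC, pelleted, washed twice and resuspended in PBS. It was starved in sealed bottles at 37 °C for 6 weeks. Cultures were exposed to drug at 10 µg/ml for 7 days at 37 °C. Ten-fold dilutions to 10^-6 in 7H9/OADC were plated in triplicate and incubated 28 days at 37 °C without agitation. Wells with visible growth were scored and MPN calculated.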

[5] = system: Mycobacterium tuberculosis; assay: Antimycobacterial activity against nutrient starved Mycobacterium tuberculosis H37Rv assessed as reduction in bacterial load for 7 days measured after 28 days by microplate reader analysis; format: functional; outline: as §2
Mycobacterium marinum [6] = assay: Antimycobacterial activity against Mycobacterium marinum ATCC BAA-535 infected in Zebra fish model assessed as reduction in bacterial load at 10 mg/kg, po administered for 7 days measured after 14 days by MPN assay; format: functional; outline: as §1

| SMILES | pIC50 (Pantothenate synthetase) | MIC [1] [µM] | cytotoxicity at 72 h, 50 µM [2] [%] | Activity (Mycobacterium marinum [3]) [deltalog10CFU/ml] | Activity [4] [deltalog10CFU/ml] | MIC [5] [µg/mL] | Activity (Mycobacterium marinum [6]) |
| --- | --- | --- | --- | --- | --- | --- | --- |
| Cc1nc2sccn2c1C(=O)NC1CCCCC1 | 5.70 | 11.8 (≈ 3.12 µg/mL) | 32.1 | – | – | – | – |
| CO[C@H]1/C=C/O[C@@]2(C)Oc3c(C)c(O)c4c(O)c(c(/C=N/N5CCN(C)CC5)c(O)c4c3C2=O)NC(=O)/C(C)=C\C=C\[C@H](C)[C@H](O)[C@@H](C)[C@@H](O)[C@@H](C)[C@H](OC(C)=O)[C@@H]1C [RIFAMPIN] | – | – | – | 1.9 | 2.1 | 0.1 (≈ 0.122 µM) | – |
| Cc1nc2sccn2c1C(=O)N/N=C/c1ccc(Br)cc1 | 5.92 | 34.4 (≈ 12.5 µg/mL) | 22.2 | – | – | – | – |
| Cc1nc2sc3ccccc3n2c1C(=O)N/N=C/c1ccc(N(C)C)cc1 | 5.84 | 4.13 (≈ 1.56 µg/mL) | 12.1 | – | – | – | – |
| Cc1nc2sccn2c1C(=O)NNC(=O)c1ccc(Oc2ccccc2)cc1 | 5.91 | 7.96 (≈ 3.12 µg/mL) | 2.98 | – | – | – | – |
| COc1cc(/C=N/NC(=O)c2c(C)nc3sccn23)cc(OC)c1OC | 5.25 | 33.4 (≈ 12.5 µg/mL) | 1.17 | – | – | – | – |
| Cc1nc2sc3ccccc3n2c1C(=O)N/N=C/c1ccccc1 | 5.67 | 9.35 (≈ 3.13 µg/mL) | 34.6 | – | – | – | – |
| Cc1nc2sc3ccccc3n2c1C(=O)Nc1ccc(Br)cc1 | 6.28 | 16.2 (≈ 6.25 µg/mL) | 20.9 | – | – | – | – |
| Cc1nc2sc3ccccc3n2c1C(=O)Nc1ccccc1 | 5.99 | 40.7 (≈ 12.5 µg/mL) | 33.2 | – | – | – | – |
| Cc1nc2sc3ccccc3n2c1C(=O)NNC(=O)c1ccccc1 | 5.96 | 35.7 (≈ 12.5 µg/mL) | 29.7 | – | – | – | – |
| Cc1nc2sc3ccccc3n2c1C(=O)NNC(=O)c1cccc2ccccc12 | 5.86 | 15.6 (≈ 6.25 µg/mL) | 32 | – | – | – | – |
| Cc1ccc(C(=O)NNC(=O)c2c(C)nc3sc4ccccc4n23)cc1 | 5.23 | 17.1 (≈ 6.25 µg/mL) | 53 | – | – | – | – |
| COc1ccc(NC(=O)c2c(C)nc3sccn23)cc1 | 5.23 | 20.7 (≈ 5.96 µg/mL) | 58.7 | – | – | – | – |
| Cc1nc2sccn2c1C(=O)NCc1ccccc1 | 5.97 | 11.5 (≈ 3.13 µg/mL) | 12.7 | – | – | – | – |
| Cc1nc2sccn2c1C(=O)NNC(=O)C1CCCCC1 | 5.27 | 20.4 (≈ 6.25 µg/mL) | 31.2 | – | – | – | – |
| Cc1ccc(C(=O)NNC(=O)c2c(C)nc3sccn23)cc1 | 5.30 | 5.96 (≈ 1.87 µg/mL) | 39.2 | – | 2.1 | – | – |
| Cc1nc2sccn2c1C(=O)Nc1ccc(Br)cc1 | 6.16 | 2.32 (≈ 0.78 µg/mL) | 32.3 | – | 2 | – | – |
| COc1c(N2C[C@@H]3CCCN[C@@H]3C2)c(F)cc2c(=O)c(C(=O)O)cn(C3CC3)c12 [MOXIFLOXACIN] | – | – | – | 2.9 | – | 0.78 (≈ 1.94 µM) | – |

| SMILES | pIC50 (Pantothenate synthetase) | MIC [1] [µM] | cytotoxicity at 72 h, 50 µM [2] [%] | Activity (Mycobacterium marinum [3]) [deltalog10CFU/ml] | Activity [4] [deltalog10CFU/ml] | MIC [5] [µg/mL] | Activity (Mycobacterium marinum [6]) |
| --- | --- | --- | --- | --- | --- | --- | --- |
| CC1(C)S[C@@H]2[C@H](NC(=O)[C@H](N)c3ccc(O)cc3)C(=O)N2[C@H]1C(=O)O | – | – | – | – | – | – | inactive |
| Cc1nc2sc3ccccc3n2c1C(=O)NCc1ccccc1 | 6.08 | 19.4 (≈ 6.25 µg/mL) | 6.62 | – | – | – | – |
| Cc1nc2sccn2c1C(=O)NNC(=O)c1ccccc1 | 5.27 | 40.1 (≈ 12 µg/mL) | 10.3 | – | – | – | – |
| CC[C@@H](CO)NCCN[C@@H](CC)CO [ETHAMBUTOL] | < 4.60 | 7.64 (≈ 1.56 µg/mL) | – | – | – | – | – |
| NNC(=O)c1ccncc1 [ISONIAZID] | < 4.60 | 0.72 (≈ 0.0987 µg/mL) | – | – | 1.1 | 0.05 (≈ 0.365 µM) | 1.8 deltalog10CFU/ml |
| Cc1nc2sc3ccccc3n2c1C(=O)NNC(=O)C1CCCCC1 | 5.54 | 17.5 (≈ 6.25 µg/mL) | 45.4 | – | – | – | – |
| Cc1nc2sc3ccccc3n2c1C(=O)NC1CCCCC1 | 5.99 | 19.9 (≈ 6.25 µg/mL) | 13.4 | – | – | – | – |
| Cc1nc2sc3ccccc3n2c1C(=O)N/N=C/c1ccc(C(F)(F)F)cc1 | 5.27 | 16.5 (≈ 6.65 µg/mL) | 16.1 | – | – | – | – |
| Cc1nc2sccn2c1C(=O)Nc1ccccc1 | 6.13 | 12.1 (≈ 3.12 µg/mL) | 14.1 | – | – | – | – |
| Cc1nc2sccn2c1C(=O)N/N=C/c1ccccc1 | 6.24 | 23.2 (≈ 6.6 µg/mL) | 23.1 | – | – | – | – |
| Cc1nc2sc3ccccc3n2c1C(=O)N/N=C/c1ccc(Br)cc1 | 5.99 | 15.1 (≈ 6.25 µg/mL) | 10.1 | – | – | – | – |
| Cc1nc2sccn2c1C(=O)NNC(=O)c1cccc2ccccc12 | 6.19 | 17.8 (≈ 6.25 µg/mL) | 27.5 | – | – | – | – |
| Cc1nc2sccn2c1C(=O)N/N=C/c1ccc(C(F)(F)F)cc1 | 6.17 | 17.7 (≈ 6.25 µg/mL) | 12.8 | – | – | – | – |
| Cc1nc2sc3ccccc3n2c1C(=O)NNC(=O)c1ccc(Oc2ccccc2)cc1 | 6.28 | 3.53 (≈ 1.56 µg/mL) | 10.4 | – | – | – | 1.5 deltalog10CFU/ml |
| COc1cc(/C=N/NC(=O)c2c(C)nc3sc4ccccc4n23)cc(OC)c1OC | 5.68 | 29.4 (≈ 12.5 µg/mL) | 16.2 | – | – | – | – |
| CCOc1ccc(NC(=O)c2c(C)nc3sc4ccccc4n23)cc1 | 5.68 | 42 (≈ 14.7 µg/mL) | 52.7 | – | – | – | – |
| Cc1nc2sccn2c1C(=O)N/N=C/c1ccc(N(C)C)cc1 | 5.60 | 38.2 (≈ 12.5 µg/mL) | 6.75 | – | – | – | – |
